MEKK2 WT-MEK5: modulators of MEK5 binding to wildtype MEKK2, primary screen, biochemical, multiplex bead flow cytometry, Alexa488-MEK5; Alexa488-MEK5 binding to MEKK2 WT; actives lie on both sides; binding response (% of control), % at 10 µM; 1.1% of 290,000 active; Mitogen-activated protein kinase kinase kinase 2 (Homo sapiens), Q9Y2U5; AID 1531, 2009; in the data active = binding response below about 67% or above about 130%
ATG4B inh: ATG4B protease inhibitors, primary screen, biochemical, fluorescence, uHTS | Cysteine protease ATG4B (Homo sapiens), Q9Y4P1 | ATG4B cleavage of LC3-PLA2, NBD-HPC fluorescence, 1 h | inhibition, % at 8.33 µM | 0.51% of 340,000 active | AID 504462, 2011; in the data active = inhibition above about 40%
MEKK2mut PB1 HTS: MEK5 binding signal on mutant MEKK2 PB1, primary screen, biochemical, multiplex bead flow cytometry, Alexa488-MEK5; Alexa488-MEK5 binding to MEKK2 mutant; percent response, % at 10 µM; 0.35% of 290,000 active; AID 1530, 2009; in the data active = percent response above about 24%, passing the limit was not always enough
B2AR ag: beta2AR agonists driving receptor internalization, primary screen, cell-based, FAP fluorogen, flow cytometry; Beta-2 adrenergic receptor (Homo sapiens), P07550; 0.43% of 340,000 active; Am2.2-beta2AR cells; response, % (concentration not given with the values);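 active = response above a set limit, near 3 SD of response in nonfluorescent compounds, cut at about 42% in these data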
Target sequence (P07550 whole entry, looked up): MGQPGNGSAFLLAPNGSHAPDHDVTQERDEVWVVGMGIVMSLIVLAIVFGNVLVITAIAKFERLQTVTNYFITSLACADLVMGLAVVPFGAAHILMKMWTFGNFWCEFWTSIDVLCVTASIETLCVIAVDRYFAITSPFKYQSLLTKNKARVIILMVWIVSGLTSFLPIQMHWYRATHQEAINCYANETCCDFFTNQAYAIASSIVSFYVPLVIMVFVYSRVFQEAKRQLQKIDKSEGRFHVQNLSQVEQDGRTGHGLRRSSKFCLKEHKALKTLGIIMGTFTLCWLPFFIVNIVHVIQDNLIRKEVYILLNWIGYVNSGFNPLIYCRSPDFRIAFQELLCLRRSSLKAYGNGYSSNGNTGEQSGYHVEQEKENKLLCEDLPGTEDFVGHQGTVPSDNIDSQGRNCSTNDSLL
MEKK3 PB1 HTS: modulators of MEKK3-MEK5 PB1 binding, primary screen, biochemical, wildtype MEKK3, multiplex bead flow cytometry, Alexa488-MEK5; Mitogen-activated protein kinase kinase kinase 3 (Homo sapiens), Q99759; bead-based flow cytometry, Alexa488-MEK5 binding to MEKK3; actives lie on both sides; 0 = blocked by unlabeled MEK5, 100 = vehicle; binding response (% of control), % at 10 µM; 1.4% of 290,000 active; AID 1529, 2009;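 active = binding response more than 3 SD above or below the average of its plate-row segment, actives on both sides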;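 note: Alexa488 bead fluorescence after subtracting the streptavidin-only scavenger bead signal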
Dynein transport: inhibitors of GR-EGFP nuclear translocation, primary screen, dynein cargo transport inhibitor project, imaging, high-content, 3617.4 mouse cells; test concentration mostly 20 µM; stimulated with dexamethasone, 1 µM; active compounds read low; z-score, hits read low; 0.47% of 220,000 active;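 active = plate z-score of nuclear minus cytoplasmic receptor signal below a set negative limit, without overly bright fluorescence or cell loss, cut at about -3.5 in these data, passing the limit was not always enough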;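 note: z-score of nuclear minus cytoplasmic ring GR-EGFP intensity difference per well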
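medium = tetracycline-free induction medium containing charcoal-stripped FBS | also added = 1.0 µM final dexamethasone stimulus | schedule = 48 h induction, 1 h compound, 30 min dex at 37 °C | technique = fixed, Hoechst-stained cells imaged at 10x for EGFP | measure = GR-EGFP nuclear translocation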
MEKK2wt confirm: modulators of MEK5 binding to wildtype MEKK2, confirmation, biochemical, single concentration, multiplex bead flow cytometry; binding response (% of control), % at 10 µM; 2.4% of 5,900 active; Alexa488-MEK5 binding to MEKK2 WT; actives lie on both sides; shares compounds with MEKK3 PB1 HTS; in the data active = binding response below about 16% or above about 210%; inactive = in between
MEKK2mut confirm: mutant MEKK2 PB1-MEK5 binding signal retest – biochemical, single concentration, multiplex bead flow cytometry, confirmation; shares compounds with MEKK3 PB1 HTS; Alexa488-MEK5 binding to MEKK2 mutant; percent response, % at 10 µM; 2% of 5,900 active; in the data active = percent response mostly above about 71%, no sharp cut-off; inactive = mostly below about 38%;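 note: higher means compound restores mutant binding toward wildtype level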
MEKK3-MEK5 inh: MEKK3 wild-type PB1 binding to MEK5, inhibitors, confirmation, biochemical, bead multiplex flow cytometry, single concentration, wildtype; shares compounds with MEKK3 PB1 HTS; Alexa488-MEK5 binding to MEKK3; active compounds read low; binding response (% of control), % at 10 µM; 1.8% of 5,900 active;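 active = binding response below 72% of control, or above a set upper limit, though filed actives all read lower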;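 note: lower values mean stronger disruption of MEK5 binding to MEKK3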
B2AR ag CP1: beta2AR agonists via receptor internalization, confirmation, cell-based, FAP fluorogen, flow cytometry, single point, cherry pick 1 | shares compounds with B2AR ag | Am2.2-beta2AR cells, FAP surface receptor; active compounds read low | percent response (surface receptor), % at 10 µM | 25% of 1,100 active | AID 540358, 2011;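 active = surface receptor percent response at or below 58%, roughly 3 SD from nonfluorescent compounds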
B2AR FAP counter: counter-screen for beta-2AR agonists: fluorescence in Am2.2 cells. 1,100 tested, under 10 active. AID 588765. calls only at 10 µM. shares compounds with B2AR ag. FAP fluorogen flow cytometry, fluorescence counterscreen; active compounds read low;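 active = percent response below a set limit in fluorescence channel 1 and below 50% in channel 8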
PLA2 ctr: PLA2 enzyme inhibition, counter-screen for ATG4B inhibitor project, biochemical, single concentration, uHTS hits | shares compounds with ATG4B inh | purified PLA2, NBD-C6-HPC fluorescence, 45 min | inhibition, % at 8.33 µM | 66% of 1,600 active; in the data active = inhibition above about 50%
Target sequence (P04054 whole entry, looked up): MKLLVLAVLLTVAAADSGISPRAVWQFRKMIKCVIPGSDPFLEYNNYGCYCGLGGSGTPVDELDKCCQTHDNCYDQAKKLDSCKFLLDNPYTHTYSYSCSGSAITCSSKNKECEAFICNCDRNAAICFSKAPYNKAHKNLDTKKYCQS
A number is an active result; n = inactive; x = not tested or not shown; [ ] = another dose, or the depositor's remark. Hits are enriched below; roughly 2.9% of the tested compounds scored in any of these assays.

SMILES	MEKK2 WT-MEK5	ATG4B inh	MEKK2mut PB1 HTS	B2AR ag	MEKK3 PB1 HTS	Dynein transport	B2AR ag CP1	B2AR FAP counter	others
COc1ccc(Cc2nc3c([nH]2)c(=O)n(C)c(=O)n3C)cc1OC	x	n	x	n	x	x	x	x
Cc1ccc(SCC(=O)OCC(=O)NC2(C#N)CCCCC2)cc1	n	n	n	n	n	x	x	x
Cc1cccc(C)c1NS(=O)(=O)c1ccc(NC(=O)c2ccc(Cl)c([N+](=O)[O-])c2)cc1	n	49	n	n	140	n	x	x	MEKK2wt confirm=n;MEKK2mut confirm=n;MEKK3-MEK5 inh=n;PLA2 ctr=n
O=C(Nc1cccc(-c2ccc(F)cc2)c1)C1CCCN(Cc2cccnc2)C1 (stereo not drawn)	n	n	n	n	n	x	x	x
Cc1c(C(C)(C(=O)O)c2c(C)n(C)c3ccccc23)c2ccccc2n1C	n	x	n	x	n	n	x	x
CCOC(=O)N1CCN(c2nc3ccc(C(=O)c4ccccc4)cc3n3cnnc23)CC1	n	n	n	n	n	n	x	x
O=C(CNC(=O)c1ccc(N2C(=O)c3ccccc3C2=O)cc1)OCC(=O)c1ccccc1	n	n	n	n	n	n	x	x
Cc1nn(Cc2c(F)c(F)c(F)c(F)c2F)c(C)c1NC(=O)c1ccc(COc2ccccc2Cl)cc1	n	n	n	n	n	n	x	x
S=C(NCCC(c1ccccc1)c1ccccc1)Nc1cccc(Cl)c1	5.0	46	32	n	n	n	x	x	MEKK2wt confirm=n;MEKK2mut confirm=n;MEKK3-MEK5 inh=n;PLA2 ctr=70
O=C(c1ccc(OC2CCN(Cc3cccc(OCCO)c3)CC2)cc1)N1CCCC1	n	n	n	n	n	x	n	n
CCCOc1ccc(C2=NNC(c3cccs3)=Nc3ccc(OC)cc32)cc1	n	49	n	n	141	n	x	x	MEKK2wt confirm=n;MEKK2mut confirm=n;MEKK3-MEK5 inh=n;PLA2 ctr=77
O=C(Oc1c(CN2CCOCC2)cc(Cl)c2cccnc12)c1ccccc1F	n	n	n	n	n	n	n	n
O=C(CCCC1=NS(=O)(=O)c2ccccc2N1)N1CCN(c2ccc([N+](=O)[O-])cc2)CC1	n	n	n	n	n	x	x	x
O=C(Cn1cc2c(n1)CCCC2)NCc1ccccn1	n	n	n	100	n	n	n	n
Cc1nc(C(=O)N2CCCC(N3CCN(c4ccccc4C)CC3)C2)cs1 (stereo not drawn)	n	n	n	n	n	x	x	x
CC(=O)N(c1ccccc1)c1nc(/C=C/C(=O)Nc2c(C)cc(C)cc2C)cs1	n	n	n	n	n	n	x	x
Cc1cc(C)cc(N(CC(=O)Nc2ccccc2-c2ccccc2)S(=O)(=O)c2ccccc2)c1	n	57	n	n	134	n	x	x	MEKK2wt confirm=n;MEKK2mut confirm=n;MEKK3-MEK5 inh=n;PLA2 ctr=n
CCC(=O)N1C(Cc2ccccc2)COC1(C)C (stereo not drawn)	n	n	n	n	n	n	n	n
OC(COc1ccccc1)CN1CCN(C(c2ccccc2)c2ccccc2)CC1 (stereo not drawn)	n	n	n	n	n	x	x	x
CCCCNC(=S)NNC(=O)C1=NN(c2cc(C)ccc2C)C(=O)CC1	n	n	n	n	n	x	x	x
Cc1ccc(NC(=O)c2cc(N3C(=O)C=CC3=O)ccc2Cl)cc1C	n	n	n	79	n	n	n	n
O=C1/C(=C\c2ccco2)SC(=S)N1c1ccc(O)cc1	n	n	n	n	n	n	x	x
O=C(CSc1nc2ccccc2c(=O)n1-c1ccc(F)cc1)Nc1ccc(C(=O)O)cc1	n	n	n	n	n	x	x	x
CC(C)(C)C(=O)CSc1ncnc2sc3c(c12)CCC3	n	x	n	n	n	n	x	x	PLA2 ctr=n
CC(C)Cc1nc2oc3c(NCC(C)O)ncnc3c2c2c1CCCC2 (stereo not drawn)	n	n	n	n	n	n	n	n
SMILES	MEKK2 WT-MEK5	ATG4B inh	MEKK2mut PB1 HTS	B2AR ag	MEKK3 PB1 HTS	Dynein transport	B2AR ag CP1	B2AR FAP counter	others
CCN(CCO)c1ncnc2c1sc1nc(CC(C)C)c3c(c12)CC(C)(C)OC3	n	n	n	n	n	n	25	n
O=C(Nc1ccc(Cl)cc1)Nc1ccccc1CC[N+](=O)[O-]	6.0[inhibitor]	65	n	n	4.0[inhibitor]	n	x	x	MEKK2wt confirm=n;MEKK2mut confirm=n;MEKK3-MEK5 inh=n;PLA2 ctr=71
Cc1cc(N/N=C/c2ccccc2Cl)nc(NCc2ccccc2)n1	146	85	n	n	n	n	x	x	MEKK2wt confirm=n;MEKK2mut confirm=n;MEKK3-MEK5 inh=n;PLA2 ctr=91
COc1ccc(OC)c(NC(=O)COc2ccc(Br)cc2)c1	n	n	n	67.9	n	x	n	n
O=c1c2ccccc2nc(/C=C/c2c[nH]c3ccccc23)n1-c1ccc([N+](=O)[O-])cc1	n	57	n	n	75[inhibitor]	n	x	x	MEKK2wt confirm=n;MEKK2mut confirm=n;MEKK3-MEK5 inh=n;PLA2 ctr=n
Oc1cccc(C(O)CNCc2ccc(-c3ccccc3)cc2)c1 (stereo not drawn)	n	n	n	n	n	n	x	x
O=C(Nc1ccc(Cl)cc1)P(=O)(O)c1ccccc1	x	n	x	n	x	x	x	x
CCOC(=O)C1CCN(CCCSc2ccc(C)cc2)CC1	n	n	n	n	n	x	x	x
